Assay results from different studies.
Lines come from different studies, so protocols differ.
SLC10A2: Ileal sodium/bile acid cotransporter (SLC10A2, Homo sapiens, UniProt Q12908)
AHR: Aryl hydrocarbon receptor (AHR, Homo sapiens, UniProt P35869)

SMILES | target | assay | conditions | endpoint | value
CC(C)c1cc(C2CCCN2C(=O)c2cc(-c3ccc4c(c3)OCO4)on2)no1 (stereo not drawn) | Cannabinoid receptor 2 (CNR2, Homo sapiens, UniProt P34972) | cAMP, agonist, TR-FRET | – | EC50 | 0.01 µM
CSCC[C@H](NC(=O)[C@@H](NC(=O)[C@@H](N)Cc1ccc(O)cc1)C(C)C)C(=O)NCC(=O)N[C@@H](Cc1c[nH]cn1)C(=O)N[C@@H](Cc1ccccc1)C(=O)N[C@@H](CCCNC(=N)N)C(=O)N[C@@H](Cc1c[nH]c2ccccc12)C(=O)N[C@@H](CC(=O)O)C(=O)O | Melanocortin receptor 5 (MC5R, Homo sapiens, UniProt P33032) | reporter gene, agonist | – | EC50 | 4.46 µM
CCN(CC)CCCC(C)Nc1ccnc2cc(Cl)ccc12 (stereo not drawn) | SLC10A2 | transporter uptake, inhibitor | – | Ki | 6320 µM
COC(=O)c1cccc(C(=O)c2c[nH]c3c2ccc2ccccc23)n1 | AHR | reporter gene, agonist, luciferase | – | EC50 | 0.015 µM
O=C(CCCCCCNC(=O)c1cnc(N(c2ccccc2)c2ccccc2)nc1)NO | Polyamine deacetylase HDAC10 (HDAC10, Homo sapiens, UniProt Q969S8) | cell-free assay | – | Kd | 0.456 µM
O=C(c1ccccn1)c1c[nH]c2ccccc12 | AHR | reporter gene, agonist, luciferase | – | EC50 | > 0.01 µM
CCOC(=O)C1=C(C)NC(C)=C(C(=O)OCC)C1c1c(F)c(F)c(F)c(F)c1F | SLC10A2 | transporter uptake, inhibitor | – | Ki | 23.1 µM
CC[C@H](C)[C@H](NC(=O)[C@H](CCCCN)NC(=O)[C@H](CO)NC(=O)[C@H](CC(=O)O)NC(=O)[C@H](CCCCN)NC(=O)[C@H](CCCCN)NC(=O)CNC(=O)[C@H](Cc1c[nH]cn1)NC(=O)[C@@H](N)CCC(N)=O)C(=O)N[C@H](C(=O)N[C@@H](CC(=O)O)C(=O)N[C@@H](Cc1c[nH]cn1)C(=O)N[C@@H](Cc1ccccc1)C(=O)N[C@@H](CCSC)C(=O)N[C@@H](CCCNC(=N)N)C(=O)O)[C@@H](C)O | Proliferating cell nuclear antigen (PCNA, Homo sapiens, UniProt P12004) | binding, ITC | pH 7.4 | Kd | 45.3 µM
O=C(c1cccc(Cl)n1)c1c[nH]c2ccccc12 | AHR | reporter gene, agonist, luciferase | – | EC50 | 0.178 µM
Cc1cc2nc3c(=O)[nH]c(=O)nc-3n(C[C@H](O)[C@H](O)[C@H](O)COP(=O)(O)OP(=O)(O)OC[C@H]3O[C@@H](n4cnc5c(N)ncnc54)[C@H](O)[C@@H]3O)c2cc1C | Splicing factor 1 (Homo sapiens, UniProt Q15637) | binding | lysate | Kd | 0.842 µM
C[C@]12C=CC(=O)C=C1CC[C@@H]1[C@@H]2C(=O)C[C@@]2(C)[C@H]1CC[C@]2(O)C(=O)CO | SLC10A2 | transporter uptake, inhibitor | – | Ki | 1480 µM
Cc1[nH]c2ccccc2c1C(=O)c1ccccc1 | AHR | reporter gene, agonist, luciferase | – | EC50 | > 10 µM
O=C(N[C@H]1COC(=O)[C@@H](NC(=O)c2cccc(O)c2O)COC(=O)[C@@H](NC(=O)c2cccc(O)c2O)COC1=O)c1cccc(O)c1O | Neutrophil gelatinase-associated lipocalin (LCN2, Homo sapiens, UniProt P80188, C107S) | binding, fluorescence | pH 5.5 | Kd | 0.0055 µM
NS(=O)(=O)c1cc2c(cc1Cl)N=CNS2(=O)=O | SLC10A2 | transporter uptake, inhibitor | – | Ki | 1220 µM
CCOC(=O)c1cccc(C(=O)c2c[nH]c3ccccc23)n1 | AHR | reporter gene, agonist, luciferase | – | EC50 | 1.11 µM
